One block for each compound: values may come before it. Calls of active or inactive are those of the source. The rule behind the calls is not given here.
Tests used:
[1] = target: Free fatty acid receptor 1 (Rattus norvegicus, UniProt Q8K3T4); experiment: Displacement of 3-[4-({2',6'-dimethyl-6-[(4-[3H])phenylmethoxy]biphenyl-3-yl}methoxy)phenyl]propanoic acid from rat GPR40 expressed in CHO membranes after 90 mins by liquid scintillation counting in presence of 0.2 % BSA; assay type: cell membranes, Membrane
Chain of Free fatty acid receptor 1 (Rattus norvegicus, UniProt Q8K3T4) (Q8K3T4 whole entry): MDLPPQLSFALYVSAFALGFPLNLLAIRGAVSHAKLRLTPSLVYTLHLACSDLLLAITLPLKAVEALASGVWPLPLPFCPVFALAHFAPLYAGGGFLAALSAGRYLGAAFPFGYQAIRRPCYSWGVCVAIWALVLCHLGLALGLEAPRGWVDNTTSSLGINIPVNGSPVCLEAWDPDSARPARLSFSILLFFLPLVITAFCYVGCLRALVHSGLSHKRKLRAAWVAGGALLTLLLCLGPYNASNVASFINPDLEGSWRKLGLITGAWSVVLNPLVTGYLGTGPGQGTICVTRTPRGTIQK

[2] = target: T1, Free fatty acid receptor 1 (Homo sapiens, UniProt O14842); experiment: Displacement of 3-[4-({2',6'-dimethyl-6-[(4-[3H])phenylmethoxy]biphenyl-3-yl}methoxy)phenyl]propanoic acid from human GPR40 expressed in CHO membranes after 90 mins by liquid scintillation counting in presence of 0.2 % BSA; assay type: cell membranes
T1 sequence (O14842 whole entry): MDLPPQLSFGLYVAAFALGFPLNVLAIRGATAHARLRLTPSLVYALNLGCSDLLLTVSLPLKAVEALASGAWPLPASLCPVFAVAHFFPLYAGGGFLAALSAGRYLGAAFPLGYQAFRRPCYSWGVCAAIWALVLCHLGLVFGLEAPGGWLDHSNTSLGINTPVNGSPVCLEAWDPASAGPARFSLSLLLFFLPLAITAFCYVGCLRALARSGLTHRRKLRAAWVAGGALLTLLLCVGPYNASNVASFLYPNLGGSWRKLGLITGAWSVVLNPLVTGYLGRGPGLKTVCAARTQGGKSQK

[3] = target: T1, Free fatty acid receptor 1; experiment: Agonist activity at human GPR40 expressed in CHO cells assessed as calcium influx by FLIPR assay in presence of 0.1 % BSA; assay type: functional, cell-based
[4] = Tmax in fasted Crl:CD(SD) rat at 3 mg/kg, po; assay type: ADME, organism-based; design: dose 3 mg/kg, route oral; conditions: in vivo
How it was run: (§1)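 Rats dosed at 1 mg/kg iv or 3 mg/kg po, with plasma sampling for PK parameters. Cmax and AUC are expressed as anhydrous-compound equivalents. Values are means of n = 3 rats.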

[5] = Terminal half life in fasted Crl:CD(SD) rat at 3 mg/kg, po; assay type: ADME, organism-based; design: dose 3 mg/kg, route oral; conditions: in vivo, read-out: t1/2lambda (converted); how it was run: as §1
[6] = Clearance in fasted dog at 0.5 mg/kg, iv; assay type: ADME, organism-based, Canis lupus familiaris; design: dose 0.5 mg/kg, route intravenous; conditions: in vivo
How it was run: (§2)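 Dogs given 0.5 mg/kg iv or 1 mg/kg po, with plasma PK parameters derived. Cmax and AUC are reported as anhydrous-compound equivalents. Means of n = 4 dogs.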

[7] = Terminal half life in fasted dog at 1 mg/kg, po; assay type: ADME, organism-based, Canis lupus familiaris; design: dose 1 mg/kg, route oral; conditions: in vivo, read-out: t1/2lambda (converted); how it was run: as §2
[8] = target: T2, Free fatty acid receptor 3 (Homo sapiens, UniProt O14843); experiment: Agonist activity at human GPR41 expressed in 293 cells assessed as cAMP accumulation after 30 mins by Alphascreen method; assay type: functional, cell-based, HEK293
T2 sequence (O14843 whole entry): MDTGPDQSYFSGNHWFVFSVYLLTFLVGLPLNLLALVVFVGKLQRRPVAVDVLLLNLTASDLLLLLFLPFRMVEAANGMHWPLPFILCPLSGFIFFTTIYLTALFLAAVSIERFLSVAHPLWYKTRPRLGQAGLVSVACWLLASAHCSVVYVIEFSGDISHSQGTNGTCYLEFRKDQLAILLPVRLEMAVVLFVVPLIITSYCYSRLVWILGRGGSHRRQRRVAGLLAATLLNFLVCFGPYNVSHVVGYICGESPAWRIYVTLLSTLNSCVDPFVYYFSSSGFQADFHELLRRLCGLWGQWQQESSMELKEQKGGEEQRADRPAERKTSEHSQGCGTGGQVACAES

[9] = Clearance in fasted Crl:CD(SD) rat at 1 mg/kg, iv; assay type: ADME, organism-based; design: dose 1 mg/kg, route intravenous; conditions: in vivo; how it was run: as §1
[10] = tested on: Rattus norvegicus; experiment: Antidiabetic activity in po dosed Wistar fatty rat assessed as augmentation of insulin secretion at administered 1 hr prior glucose challenge as single dose by OGTT; assay type: functional; conditions: read-out: MED
How it was run: (§3)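 Female Wistar fatty rats got a single oral dose of 0.3–3 mg/kg 1 h before a 1 g/kg oral glucose challenge (OGTT). Plasma glucose and insulin were followed over time. Read-outs were incremental AUC0–120 min for glucose and AUCpre–30 min for insulin. Means ± SD, n = 6; compared with vehicle control by one-tailed Williams' test.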

[11] = Cmax in fasted Crl:CD(SD) rat at 3 mg/kg, po; assay type: ADME, organism-based; design: dose 3 mg/kg, route oral; conditions: in vivo; how it was run: as §1
[12] = tested on: Rattus norvegicus; experiment: Antidiabetic activity in Wistar fatty rat assessed as reduction in blood glucose excursion at 0.3 to 3 mg/kg, po administered 1 hr prior glucose challenge as single dose by OGTT; assay type: functional, organism-based; how it was run: as §3
[13] = Terminal half life in fasted Crl:CD(SD) rat at 1 mg/kg, iv; assay type: ADME, organism-based; design: dose 1 mg/kg, route intravenous; conditions: in vivo, read-out: t1/2lambda (converted); how it was run: as §1
[14] = tested on: Rattus norvegicus; experiment: Antidiabetic activity in Wistar fatty rat assessed as augmentation of insulin secretion at 0.3 to 3 mg/kg, po administered 1 hr prior glucose challenge as single dose by OGTT
[15] = Tmax in fasted dog at 1 mg/kg, po; assay type: ADME, organism-based, Canis lupus familiaris; design: dose 1 mg/kg, route oral; conditions: in vivo; how it was run: as §2
[16] = Volume of distribution at steady state in fasted dog at 0.5 mg/kg, iv; assay type: ADME, organism-based, Canis lupus familiaris; design: dose 0.5 mg/kg, route intravenous; conditions: in vivo, read-out: Vdss; how it was run: as §2
[17] = Oral bioavailability in fasted dog at 1 mg/kg; assay type: ADME, organism-based, Canis lupus familiaris; conditions: in vivo; how it was run: as §2
[18] = AUC (0 to 24 hrs) in fasted dog at 1 mg/kg, po; assay type: ADME, organism-based, Canis lupus familiaris; design: time < 24 hr, dose 1 mg/kg, route oral; conditions: plasma; how it was run: as §2
[19] = Volume of distribution at steady state in fasted Crl:CD(SD) rat at 1 mg/kg, iv; assay type: ADME, organism-based; design: dose 1 mg/kg, route intravenous; conditions: in vivo, read-out: Vdss; how it was run: as §1
[20] = target: T3, Free fatty acid receptor 2 (Homo sapiens, UniProt O15552); experiment: Agonist activity at human GPR43 expressed in 293 cells assessed as cAMP accumulation after 30 mins by Alphascreen method; assay type: functional, cell-based, HEK293
T3 sequence (O15552 whole entry): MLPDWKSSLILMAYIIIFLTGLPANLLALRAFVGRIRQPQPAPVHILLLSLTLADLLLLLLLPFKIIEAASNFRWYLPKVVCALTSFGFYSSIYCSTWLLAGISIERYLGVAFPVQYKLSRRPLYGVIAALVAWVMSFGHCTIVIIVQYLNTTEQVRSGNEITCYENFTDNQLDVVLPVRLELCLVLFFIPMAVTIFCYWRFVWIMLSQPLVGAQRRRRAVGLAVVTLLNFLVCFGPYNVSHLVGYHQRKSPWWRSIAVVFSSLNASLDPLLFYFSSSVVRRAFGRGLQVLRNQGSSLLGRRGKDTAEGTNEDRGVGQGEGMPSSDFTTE

[21] = Cmax in fasted dog at 1 mg/kg, po; assay type: ADME, organism-based, Canis lupus familiaris; design: dose 1 mg/kg, route oral; conditions: in vivo; how it was run: as §2
[22] = tested on: Rattus norvegicus; experiment: Antidiabetic activity in po dosed Wistar fatty rat assessed as reduction in blood glucose excursion at administered 1 hr prior glucose challenge as single dose by OGTT; assay type: functional; conditions: read-out: MED; how it was run: as §3
[23] = Oral bioavailability in fasted Crl:CD(SD) rat at 3 mg/kg; assay type: ADME, organism-based; conditions: in vivo; how it was run: as §1
[24] = AUC (0 to 24 hrs) in fasted Crl:CD(SD) rat at 3 mg/kg, po; assay type: ADME, organism-based; design: time < 24 hr, dose 3 mg/kg, route oral; conditions: plasma; how it was run: as §1
[25] = target: T4, Free fatty acid receptor 4 (Homo sapiens, UniProt Q5NUL3); experiment: Agonist activity at human GPR120 expressed in CHO cells assessed as calcium influx after 30 mins by FLIPR assay; assay type: functional, cell-based
T4 sequence (Q5NUL3 whole entry): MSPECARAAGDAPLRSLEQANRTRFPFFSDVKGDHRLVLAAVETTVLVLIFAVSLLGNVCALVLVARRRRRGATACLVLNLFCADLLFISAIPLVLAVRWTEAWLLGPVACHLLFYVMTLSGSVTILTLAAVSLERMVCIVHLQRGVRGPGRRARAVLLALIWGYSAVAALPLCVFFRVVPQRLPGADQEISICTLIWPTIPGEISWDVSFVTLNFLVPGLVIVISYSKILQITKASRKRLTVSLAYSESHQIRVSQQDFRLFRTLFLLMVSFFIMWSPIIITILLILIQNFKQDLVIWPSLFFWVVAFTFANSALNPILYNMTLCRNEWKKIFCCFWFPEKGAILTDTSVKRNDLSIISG

[26] = Terminal half life in fasted dog at 0.5 mg/kg, iv; assay type: ADME, organism-based, Canis lupus familiaris; design: dose 0.5 mg/kg, route intravenous; conditions: in vivo, read-out: t1/2lambda (converted); how it was run: as §2

SMILES: Cc1cccc(C)c1-c1cccc(COc2ccc3c(CC(=O)O)coc3c2)c1
- Ki [1]: > 10 µM
- Ki [2]: > 10 µM
- EC50 [3]: 1.7 µM

SMILES: Cc1cccc(C)c1-c1cccc(COc2ccc3c(c2)CCCCC3CC(=O)O)c1 (centres undefined)
- Ki [1]: > 10 µM
- Ki [2]: 2.4 µM
- EC50 [3]: 0.54 µM

SMILES: Cc1cccc(C)c1-c1cccc(COc2ccc3c(c2)CCCC3CC(=O)O)c1 (centres undefined)
- Ki [1]: 3.7 µM
- Ki [2]: 0.059 µM
- EC50 [3]: 0.023 µM

SMILES: Cc1cccc(C)c1-c1cccc(COc2ccc3c(c2)OCCC(C(=O)O)C3)c1 (centres undefined)
- Ki [1]: > 10 µM
- Ki [2]: 0.27 µM
- EC50 [3]: 0.049 µM

SMILES: Cc1cccc(C)c1-c1cccc(COc2ccc3c(c2)OCC3CC(=O)O)c1 (centres undefined)
- Ki [1]: 1.1 µM
- Ki [2]: 0.17 µM
- EC50 [3]: 0.022 µM

SMILES: Cc1cc(OCCCS(C)(=O)=O)cc(C)c1-c1cccc(COc2ccc3c(c2)OC[C@@H]3CC(=O)O)c1
- Ki [1]: 1.6 µM

Now those with a lower Ki [1], led by results:

- Ki [1]: 0.52 µM
- Ki [2]: 0.21 µM
- EC50 [3]: 0.028 µM
SMILES: Cc1cccc(C)c1-c1cccc(COc2ccc3c(c2)CCC3CC(=O)O)c1 (centres undefined)

- Ki [1]: 0.054 µM
SMILES: Cc1cccc(C)c1-c1cccc(COc2ccc(CCC(=O)O)c(F)c2)c1

- Tmax [4]: 1 h
- half-life [5]: 4.1 h
- clearance [6]: 0.496 mL/min/kg
- half-life [7]: 7.5 h
- EC50 [8]: > 10 µM
- clearance [9]: 0.569 mL/min/kg
- Cmax [11]: 5770 ng/mL
- half-life [13]: 4.7 h
- Tmax [15]: 2 h
- Vd [16]: 0.225 L/kg
- Ki [1]: 0.14 µM
- bioavailability [17]: 92.4%
- AUC(0-t) at 24 h [18]: 29400 ng·h/mL
- Vd [19]: 0.208 L/kg
- EC50 [20]: > 10 µM
- Cmax [21]: 3290 ng/mL
- bioavailability [23]: 76%
- AUC(0-t) at 24 h [24]: 65000 ng·h/mL
- EC50 [25]: > 10 µM
- half-life [26]: 5.9 h
SMILES: Cc1cc(OCCCS(C)(=O)=O)cc(C)c1-c1cccc(COc2ccc3c(c2)OC[C@H]3CC(=O)O)c1.O
- minimal effective dose [10]: 1 mg/kg
- Activity [12]: Active
- Activity [14]: Active
- minimal effective dose [22]: 1 mg/kg

Reference: ChEMBL document CHEMBL2176869, “Discovery of TAK-875: A Potent, Selective, and Orally Bioavailable GPR40 Agonist” (ACS Med Chem Lett, 2010)
